Source: ChEMBL document CHEMBL1155553, “Design and synthesis of alpha-ketoamides as cathepsin S inhibitors with potential applications against tumor invasion and angiogenesis” (J Med Chem, 2010)
Calls of active or inactive are those of the source. No cut-off for these calls is given here.

Key:
Cathepsin S [1] = target: T1, Cathepsin S (Homo sapiens, UniProt P25774); assay: Inhibition of human recombinant cathepsin S expressed in Escherichia coli BL21 (DE3) after 10 mins by fluorescence assay
Target sequence in this assay (P25774 whole entry): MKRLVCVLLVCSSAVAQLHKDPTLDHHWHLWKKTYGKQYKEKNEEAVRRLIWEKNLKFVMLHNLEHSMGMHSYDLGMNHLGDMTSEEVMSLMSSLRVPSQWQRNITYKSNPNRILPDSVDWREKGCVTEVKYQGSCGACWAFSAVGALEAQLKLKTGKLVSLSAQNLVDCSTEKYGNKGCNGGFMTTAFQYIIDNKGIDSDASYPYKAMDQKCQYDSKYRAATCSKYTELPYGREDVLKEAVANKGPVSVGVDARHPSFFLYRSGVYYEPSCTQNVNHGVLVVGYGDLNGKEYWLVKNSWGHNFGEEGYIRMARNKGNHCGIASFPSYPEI

HUVEC [2] = assay: Antiinvasive activity in VEGF-stimulated HUVEC assessed as cellular migration after 24 hrs by fluorescence assay relative to control; assay type: functional, Homo sapiens; design: concentration or dose not given beside the values
[3] = Antiinvasive activity in human CL1-5 cells assessed as cellular migration after 24 hrs by fluorescence assay relative to control; assay type: functional; design: concentration or dose not given beside the values
[4] = Cytotoxicity against human CL1-5 cells by MTT assay; assay type: cell-based
How it was run: (§1)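 Overall cytotoxicity measured by MTT proliferation assay, compounds tested at concentrations up to 50 μM.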

HUVEC [5] = assay: Cytotoxicity against HUVEC by MTT assay; assay type: cell-based; conditions: Homo sapiens; how it was run: as §1
[6] = target: Cathepsin B (Homo sapiens) (UniProt P07858); assay: Inhibition of cathepsin B assessed as proteolytic activity at 40 nM by fluorimetric assay; design: Activity: scale not given: the % may be the effect or the level left
[7] = target: Procathepsin L (Homo sapiens) (UniProt P07711); assay: Inhibition of cathepsin L assessed as proteolytic activity at 40 nM by fluorimetric assay; design: Activity: scale not given: the % may be the effect or the level left
HUVEC [8] = assay: Antiangiogenic activity in VEGF-stimulated HUVEC assessed as inhibition of capillary tube formation after 16 hrs by photographic analysis; assay type: functional, Homo sapiens; design: scale not given: the % may be the effect or the level left
How it was run: (§2)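 HUVEC plated on Matrigel-coated wells, treated with α-ketoamide in presence of VEGF (20 ng/mL); after 16 h incubation cultures photographed and capillary tubes (branch points) counted under microscope at 100× magnification. Tube formation expressed relative to DMSO control; mean ± SD from three separate experiments.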

[9] = Antiinvasive activity in human CL1-5 cells after 24 hrs by fluorescence assay; assay type: functional
How it was run: (§3)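 CL1-5 lung adenocarcinoma cells (2 × 10⁵ per well) treated with compound; control wells received DMSO (10 μL) in medium (2 mL). Cell traversal/invasion expressed as percent of DMSO control (set 100%); mean ± SD from hexaplicate experiments.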

[10] = Antiinvasive activity in human CL1-5 cells assessed as cellular invasion after 24 hrs by fluorescence assay; assay type: functional; how it was run: as §3
Cathepsin S [11] = target: T1, Cathepsin S; assay: Inhibition of cathepsin S-mediated cleavage of fibronectin by cell-based ECM degradation assay
Target sequence in this assay (P25774 115-331 limits assumed): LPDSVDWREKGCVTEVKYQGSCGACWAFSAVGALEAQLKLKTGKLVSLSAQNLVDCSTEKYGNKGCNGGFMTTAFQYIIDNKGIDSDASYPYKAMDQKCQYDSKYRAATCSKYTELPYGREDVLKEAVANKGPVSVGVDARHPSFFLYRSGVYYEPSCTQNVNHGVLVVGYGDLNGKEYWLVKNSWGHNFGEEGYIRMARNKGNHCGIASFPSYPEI

HUVEC [12] = assay: Antiangiogenic activity in VEGF-stimulated HUVEC assessed as capillary tube formation after 16 hrs by photographic analysis; assay type: functional, Homo sapiens; how it was run: as §2
[13] = Cytotoxicity against human CL1-5 cells assessed as maximal tolerated dose by MTT assay; assay type: cell-based; conditions: read-out: MTD
How it was run: (§4)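 MTT proliferation read-out for overall cytotoxicity of the α-ketoamides. Compounds were tested at concentrations up to 50 μM. Both cell types express high levels of Cat S.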

[14] = Cytotoxicity against HUVEC assessed as maximal tolerated dose by MTT assay; assay type: cell-based; conditions: human, read-out: MTD; how it was run: as §4
Cathepsin S [15] = target: T1, Cathepsin S; assay: Competitive inhibition of human recombinant cathepsin S expressed in Escherichia coli BL21 (DE3) after 15 mins by Lineweaver-Burke plot analysis
Target sequence in this assay (P25774 115-331 limits assumed): as above

Sequence of Procathepsin L (Homo sapiens) (P07711 114-333 limits assumed): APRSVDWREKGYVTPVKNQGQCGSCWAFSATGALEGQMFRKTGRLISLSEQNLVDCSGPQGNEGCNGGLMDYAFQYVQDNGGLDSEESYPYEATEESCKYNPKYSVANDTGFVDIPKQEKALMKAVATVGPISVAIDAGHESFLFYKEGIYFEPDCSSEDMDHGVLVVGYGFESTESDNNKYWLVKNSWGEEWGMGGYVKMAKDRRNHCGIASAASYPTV

SMILES	IC50 (Cathepsin S [1]) [nM]	Activity (HUVEC [2]) [%]	Activity [3] [%]	IC50 [4] [nM]	IC50 (HUVEC [5]) [nM]	other results
CCOC(=O)CNC(=O)C(=O)C(COCc1ccccc1)NC(=O)[C@H](CC1CCCCC1)NC(=O)c1cccc(C)c1[N+](=O)[O-] (some centres undefined)	5.6	83	79			
CCOC(=O)CNC(=O)C(=O)C(COCc1ccccc1)NC(=O)[C@H](CC1CCCCC1)NC(=O)c1ccc([N+](=O)[O-])s1 (some centres undefined)	10.3	56	64	> 50000	48000	
CCOC(=O)CNC(=O)C(=O)[C@H](COCc1ccccc1)NC(=O)[C@H](CC1CCCCC1)NC(=O)c1cc(Br)ccc1N	6.2	69	52			
CCOC(=O)CNC(=O)C(=O)C(COCc1ccccc1)NC(=O)[C@H](CC1CCCCC1)NC(=O)c1cccc([N+](=O)[O-])c1 (some centres undefined)	1.9	39	67	> 50000	> 50000	Activity [6]: 97%; Activity [7]: 2.9%
CCOC(=O)CNC(=O)C(=O)[C@H](COCc1ccccc1)NC(=O)[C@H](CC1CCCCC1)NC(=O)c1cc(F)ccc1F	11.5	34	48			
CCOC(=O)CNC(=O)C(=O)C(COCc1ccccc1)NC(=O)[C@H](CC1CCCCC1)NC(=O)c1ccc(OC(C)=O)cc1 (some centres undefined)	2	27	69	> 50000	> 50000	Activity [6]: 91%; Activity [7]: 0.4%
CCCCCC1OC(=O)C(C(=O)N[C@@H](CC2CCCCC2)C(=O)NC(COCc2ccccc2)C(=O)C(=O)NCC(=O)OC)=CC1C (some centres undefined)	42.3	99	119			
N#C[C@H](COCc1ccccc1)NC(=O)[C@H](CC1CCCCC1)NC(=O)N1CCOCC1		83	67	> 50000	> 50000	Activity [6]: 104%; Activity [7]: 44.8%
CCOC(=O)CNC(=O)C(=O)C(COCc1ccccc1)NC(=O)[C@H](CC1CCCCC1)NC(=O)c1cc(Cl)ccc1[N+](=O)[O-] (some centres undefined)	8	68	76	> 50000	> 50000	
CCOC(=O)CNC(=O)C(=O)C(COCc1ccccc1)NC(=O)[C@H](CC1CCCCC1)NC(=O)c1cc(Cl)cc([N+](=O)[O-])c1 (some centres undefined)	22.8	73	80	> 50000	> 50000	
CCOC(=O)CNC(=O)C(=O)C(COCc1ccccc1)NC(=O)[C@H](CC1CCCCC1)NC(=O)c1cc2ccccc2n1C (some centres undefined)	7.1	55	69			
CCOC(=O)CNC(=O)C(=O)[C@H](COCc1ccccc1)NC(=O)[C@H](CC1CCCCC1)NC(=O)C(=O)c1cccs1	6.6	57	56	> 50000	36000	Activity (HUVEC [8]): 36%; Activity [9]: 82%; Activity [10]: 18%; inhibition (Cathepsin S [11]): Dose-dependent effect; Activity (HUVEC [12]): 64%; MNTC [13]: 10 µM; MNTC [14]: 10 µM
CCOC(=O)CNC(=O)C(=O)C(COCc1ccccc1)NC(=O)[C@H](CC1CCCCC1)NC(=O)c1ccc(Cl)c(NC(=O)OC(C)(C)C)c1 (some centres undefined)	15.7	48	50	42000	48000	
CC(C)C[C@H](NC(=O)[C@H]1O[C@@H]1C(=O)O)C(=O)NCCCCN=C(N)N						inhibition [6]: 75%; inhibition [7]: -1.3%
CCOC(=O)CNC(=O)C(=O)C(COCc1ccccc1)NC(=O)[C@H](CC1CCCCC1)NC(=O)CC(c1ccccc1)(c1ccccc1)c1ccccc1 (some centres undefined)	> 100			> 50000		
CCOC(=O)CNC(=O)C(=O)C(COCc1ccccc1)NC(=O)[C@H](CC1CCCCC1)NC(=O)c1cccc(F)c1F (some centres undefined)	5.9	107	115			
CCOC(=O)CNC(=O)C(=O)C(COCc1ccccc1)NC(=O)[C@H](CC1CCCCC1)NC(=O)C1(C)CC1 (some centres undefined)	3.4	95	101	> 50000	35000	
CCOC(=O)CNC(=O)C(=O)C(COCc1ccccc1)NC(=O)[C@H](CC1CCCCC1)NC(=O)c1ccc(Br)o1 (some centres undefined)	2.3	76	80			
CCOC(=O)CNC(=O)C(=O)[C@H](COCc1ccccc1)NC(=O)[C@H](CC(C)C)NC(=O)c1cccc2c1C(=O)c1ccccc1-2	8.8	55	50	23000	30000	Activity (HUVEC [8]): 32%; Activity [9]: 68%; Activity [10]: 32%; inhibition (Cathepsin S [11]): Dose-dependent effect; Activity (HUVEC [12]): 88%; MNTC [13]: 10 µM; MNTC [14]: 10 µM
CCOC(=O)CNC(=O)C(=O)C(COCc1ccccc1)NC(=O)[C@H](CC1CCCCC1)NC(=O)N1CCOCC1 (some centres undefined)	4.4	87	51	> 50000	> 50000	Activity [6]: 102%; inhibition (Cathepsin S [15]): Active; Activity [7]: 3.2%

Now from value to compound, other results behind:

IC50 (Cathepsin S [1]) [nM]	SMILES	Activity (HUVEC [2]) [%]	Activity [3] [%]	IC50 [4] [nM]	IC50 (HUVEC [5]) [nM]	other results
6.1	CCOC(=O)CNC(=O)C(=O)C(COCc1ccccc1)NC(=O)[C@H](CC1CCCCC1)NC(=O)c1cncc(C)n1 (some centres undefined)	62	60			
4.3	CCOC(=O)CNC(=O)C(=O)C(COCc1ccccc1)NC(=O)[C@H](CC1CCCCC1)NC(=O)C1=CC(=O)CC(C)(C)O1 (some centres undefined)	89	98	> 50000	37000	
23.8	CCOC(=O)CNC(=O)C(=O)C(COCc1ccccc1)NC(=O)[C@H](CC1CCCCC1)NC(=O)c1cc(Br)ccc1NC(=O)OC(C)(C)C (some centres undefined)	86	76			
3.1	CCOC(=O)CNC(=O)C(=O)C(COCc1ccccc1)NC(=O)[C@H](CC1CCCCC1)NC(=O)c1cc(OC)ccc1[N+](=O)[O-] (some centres undefined)	98	95	> 50000	39000	
2.1	CCOC(=O)CNC(=O)C(=O)C(COCc1ccccc1)NC(=O)[C@H](CC1CCCCC1)NC(=O)c1ccc(Cl)c(N)c1 (some centres undefined)	46	68	> 50000	> 50000	
6.2	CCOC(=O)CNC(=O)C(=O)C(COCc1ccccc1)NC(=O)[C@H](CC1CCCCC1)NC(=O)c1ccc(C)cc1 (some centres undefined)	55	55			
> 100	CCOC(=O)CNC(=O)C(=O)C(COCc1ccccc1)NC(=O)[C@H](CC1CCCCC1)NC(=O)CCC(=O)c1ccc2ccc3cccc4ccc1c2c34 (some centres undefined)					
49.2	CCOC(=O)CNC(=O)C(=O)C(COCc1ccccc1)NC(=O)[C@H](CC1CCCCC1)NC(=O)c1ccc(C(=O)OC)c(NC(=O)OC(C)(C)C)c1 (some centres undefined)	82	51	36000	47000	Activity [6]: 89%; Activity [7]: 8.7%
5.7	CCOC(=O)CNC(=O)C(=O)C(COCc1ccccc1)NC(=O)[C@H](CC1CCCCC1)NC(=O)Cc1cccc2ccccc12 (some centres undefined)	54	41			
5.8	CCOC(=O)CNC(=O)C(=O)C(COCc1ccccc1)NC(=O)[C@H](CC1CCCCC1)NC(=O)c1ccc(C(=O)OC)c(N)c1 (some centres undefined)	49	53	> 50000	> 50000	Activity (HUVEC [8]): 57%; Activity [9]: 67%; Activity [6]: 84%; Activity [10]: 33%; inhibition (Cathepsin S [11]): Dose-dependent effect; Activity (HUVEC [12]): 43%; Activity [7]: 8%
3.6	CCOC(=O)CNC(=O)C(=O)C(COCc1ccccc1)NC(=O)[C@H](CC1CCCCC1)NC(=O)c1cc(SC)ccc1Cl (some centres undefined)		65	32000	> 50000	Activity [6]: 92%; Activity [7]: 17.4%
7.2	CCOC(=O)CNC(=O)C(=O)C(COCc1ccccc1)NC(=O)[C@H](CC1CCCCC1)NC(=O)Cc1cccs1 (some centres undefined)	59	67	> 50000	39000	
3.8	CCOC(=O)CNC(=O)C(=O)C(COCc1ccccc1)NC(=O)[C@H](CC1CCCCC1)NC(=O)/C=C/c1cc(OC)ccc1OC (some centres undefined)	59	81	> 50000		
